Here are results for 55 sequences from the array DNA melting data of Ke et al. (doi:10.1101/2024.01.08.574731).

A short description of series [1]: folding enthalpy; higher = less favourable; fluorescence melt of hairpins on a sequencing array, two-state fit. As to conditions: sodium 0.088 M. In outline:
(§1)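 In 50 mM Na-HEPES pH 8.0 containing 25 mM NaCl, hairpins from the library on a sequenced MiSeq flow cell were imaged for Cy3 fluorescence at 2.5 °C steps up to 60 °C, with Cy3 and quencher oligos annealed. After normalisation to pre-quench Cy3 and to control constructs, two-state fits with bootstrapping gave melting temperature and folding enthalpy. Four replicates were combined by inverse-variance weighting, and fitted temperatures were shifted up by 9.35 °C to match UV melts.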

Series [2] can be described thus: melting temperature; fluorescence melt of hairpins on a sequencing array, two-state fit, raised by 9.35 °C to match UV melts. To be noted: sodium 0.088 M. In outline:
as §1

With GCAAATCGAAAGATGTGC (((.(((....))).))), the folding enthalpy in series [1] is -28.3 kcal/mol. Further, the Tm in series [2] is 48.8 °C.
For GCAACACGAAAGTGTGC (((.(((....)))))), the folding enthalpy in series [1] is -19 kcal/mol. Further, the Tm in series [2] amounted to 60.2 °C.
On to GCAACAGAAATGTTGC ((((((....)))))), for which the folding enthalpy in series [1] is -40.1 kcal/mol. In addition, the Tm in series [2] was determined as 56.6 °C.
For the sequence GCAACCGAAAGGTACTGC ((((((....)))..))), the folding enthalpy in series [1] was -13.9 kcal/mol. In addition, the Tm in series [2] turned out to be 33.5 °C.
On the same counts, the results for GCAACCGAAAGGTATGC ((((((....))).))) are -26.4 kcal/mol and 50.3 °C.
The like results for GCAACCGAAAGGTCATGC ((((((....)))..))) were, in that order, -13 kcal/mol and 32.3 °C.
With GCAACCGAAAGGTCCTGC ((((((....)))..))), the folding enthalpy in series [1] is -9.82 kcal/mol. The Tm in series [2] amounted to 27.9 °C.
On the same counts, the results for GCAACCGAAAGGTGATGC ((((((....)))..))) are -18.5 kcal/mol and 43.2 °C.
In the case of GCAACCGAAAGGTTGTGC ((((((....)))..))), the folding enthalpy in series [1] is -20.5 kcal/mol. Also, the Tm in series [2] was 65.7 °C.
For the sequence GCAACCGGAAACGGCTGC (((.(((....))).))), the folding enthalpy in series [1] was -40.9 kcal/mol. The Tm in series [2] is 53 °C.
On the same counts, the results for GCAACCGGAAACGGTTAC (.(((((....))))).) are -12.4 kcal/mol and 41.2 °C.
On the same counts, the results for GCAACGCGAAAGCAATGC (((..((....))..))) are -11.1 kcal/mol and 40.6 °C.
Take GCAACGCGAAAGCAGTGC (((..((....))..))): in series [1], the folding enthalpy is -13.3 kcal/mol. Further, the Tm in series [2] turned out to be 52.1 °C.
Turning to GCAACGCGAAAGCATAGC ((.(.((....)).).)), the folding enthalpy in series [1] was -9.72 kcal/mol. Further, the Tm in series [2] is 37.5 °C.
The like results for GCAACGCGAAAGCATTGC ((((.((....)).)))) were, in that order, -27.3 kcal/mol and 59.7 °C.
Take GCAACGCGAAAGCGAAGC ((..(((....)))..)): the folding enthalpy in series [1] was -12.9 kcal/mol. Further, the Tm in series [2] amounted to 44.9 °C.
Turning to GCAACGCGAAAGCGCTGC (((.(((....))).))), in series [1], the folding enthalpy is -37.9 kcal/mol. The Tm in series [2] is 57.8 °C.
On the same counts, the results for GCAACGCGAAAGCGGAGC ((..(((....)))..)) are -24.5 kcal/mol and 63.9 °C.
The like results for GCAACGCGAAAGCGGCGC ((..(((....)))..)) were, in that order, -26.6 kcal/mol and 66.7 °C.
The like results for GCAACGCGAAAGCGTAGC ((.((((....)))).)) were, in that order, -17.6 kcal/mol and 61.9 °C.
Consider GCAACGCGAAAGCTTTGC ((((.((....)).)))), for which, in series [1], the folding enthalpy was -27.4 kcal/mol. Besides, in series [2], the Tm worked out at 55.5 °C.
In the case of GCAACGGAAACGTTGC ((((((....)))))), the folding enthalpy in series [1] was -32.6 kcal/mol. Moreover, the Tm in series [2] is 68.3 °C.
GCAACGGGAAACCGCTAC (.(.(((....))).).): the folding enthalpy in series [1] was -9.4 kcal/mol. The Tm in series [2] is 28.3 °C.
Regarding GCAACGGGAAACCGTCAC (..((((....))))..), the folding enthalpy in series [1] is -11.2 kcal/mol. The Tm in series [2] is 27.1 °C.
In the case of GCAACGGGAAACTGTTGC (((((.(....).))))), the folding enthalpy in series [1] is -40.8 kcal/mol. For the same sequence, the Tm in series [2] worked out at 55.6 °C.
Turning to GCAACTCGAAAGAGGTGC (((.(((....))).))), the folding enthalpy in series [1] is -40.6 kcal/mol. Further, in series [2], the Tm is 65.5 °C.
The like results for GCAACTGGAAACAGTTAC (.(((((....))))).) were, in that order, -14.5 kcal/mol and 36.3 °C.
The like results for GCAAGACCGAAAGGTTGC (((..(((....)))))) were, in that order, -22.6 kcal/mol and 48.2 °C.
On to GCAAGACGAAAGTCTGC (((.(((....)))))), for which the folding enthalpy in series [1] was -26.7 kcal/mol. For the same sequence, in series [2], the Tm came out at 57.7 °C.
On the same counts, the results for GCAAGATCGAAAGATTGC (((..(((....)))))) are -21.3 kcal/mol and 38 °C.
On the same counts, the results for GCAAGCCGAAAGGCATGC (((.(((....))).))) are -24.9 kcal/mol and 64 °C.
On the same counts, the results for GCAAGCGAAAGCTCTTGC ((((((....)))..))) are -16.1 kcal/mol and 43.6 °C.
Take GCAAGCGAAAGCTTTGC ((((((....))).))): the folding enthalpy in series [1] was -21 kcal/mol. In addition, the Tm in series [2] was 53.7 °C.
For GCAAGCGGAAACACTTGC (((((.(....).))))), the folding enthalpy in series [1] is -46.6 kcal/mol. For the same sequence, the Tm in series [2] is 48.3 °C.
Consider GCAAGCGGAAACGCTCAC (..((((....))))..), for which, in series [1], the folding enthalpy was -9.17 kcal/mol. In series [2], the Tm was 30.5 °C.
The like results for GCAAGCGGAAACGCTTAC (.(((((....))))).) were, in that order, -13.4 kcal/mol and 41.2 °C.
The like results for GCAAGGAAACTTGC (((((....))))) were, in that order, -26.6 kcal/mol and 53.3 °C.
Take GCAAGGCGAAAGCAATGC (((..((....))..))): the folding enthalpy in series [1] is -16 kcal/mol. The Tm in series [2] worked out at 41.3 °C.
The like results for GCAAGGCGAAAGCACTGC (((..((....))..))) were, in that order, -19.7 kcal/mol and 46.7 °C.
Regarding GCAAGGCGAAAGCATGGC ((.(.((....)).).)), in series [1], the folding enthalpy was -18 kcal/mol. Also, the Tm in series [2] is 47.8 °C.
Turning to GCAAGGCGAAAGCCAAGC ((..(((....)))..)), in series [1], the folding enthalpy is -13.8 kcal/mol. Moreover, the Tm in series [2] was determined as 50.1 °C.
On the same counts, the results for GCAAGGCGAAAGCCACGC ((..(((....)))..)) are -14.6 kcal/mol and 47.1 °C.
Consider GCAAGGCGAAAGCCGGGC ((..(((....)))..)), for which the folding enthalpy in series [1] is -20.9 kcal/mol. In series [2], the Tm came to 65.5 °C.
As to GCAAGGCGAAAGCGATGC (((..((....))..))), the folding enthalpy in series [1] is -11.4 kcal/mol. In series [2], the Tm stood at 53.4 °C.
On the same counts, the results for GCAAGGCGAAAGCGCTGC (((..((....))..))) are -17.3 kcal/mol and 50.2 °C.
The like results for GCAAGGCGAAAGCGTGGC ((.(.((....)).).)) were, in that order, -20.2 kcal/mol and 46.9 °C.
On to GCAAGGGGAAACCCTTGC (((((((....))))))), for which the folding enthalpy in series [1] was -38.3 kcal/mol. In series [2], the Tm is 68.3 °C.
The like results for GCAAGGTCGAAAGACTGC (((..(((....)))))) were, in that order, -19.1 kcal/mol and 40.5 °C.
The like results for GCAAGTCGAAAGACGTGC (((.(((....))).))) were, in that order, -39.8 kcal/mol and 55.8 °C.
Turning to GCAATAACGAAAGTTTGC (((..(((....)))))), the folding enthalpy in series [1] was -26 kcal/mol. Also, the Tm in series [2] worked out at 41.3 °C.
For GCAATACCGAAAGGTTGC (((..(((....)))))), in series [1], the folding enthalpy was -21.6 kcal/mol. For the same sequence, in series [2], the Tm came out at 45.5 °C.
For GCAATACGAAAGTAGTGC (((.(((....))).))), in series [1], the folding enthalpy is -43.8 kcal/mol. In series [2], the Tm was found to be 54.7 °C.
On the same counts, the results for GCAATAGAAATATTGC ((((((....)))))) are -26.5 kcal/mol and 46.4 °C.
On the same counts, the results for GCAATCCGAAAGGAATGC (((.(((....))).))) are -34.5 kcal/mol and 54.5 °C.
Turning to GCAATCGAAAGATGCTGC ((((((....)))..))), in series [1], the folding enthalpy was -28.2 kcal/mol. Also, the Tm in series [2] was determined as 51.1 °C.
